Test results published in ChEMBL document CHEMBL4840310, “Discovery of novel 2,3,5-trisubstituted pyridine analogs as potent inhibitors of IL-1β via modulation of the p38 MAPK signaling pathway” (Eur J Med Chem, 2021).
Calls of active or inactive are those of the source. The calls are words filed in the database; no cut-off is given here.

Tests used:
[1] = Inhibition of LPS stimulated IL-1beta in human mococyte-derived macrophages cells preincubated for 2 hrs followed by LPS stimulation and measured after 6 hrs by ELISA; type: functional; settings: Macrophage
Summary of the method: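 Human monocyte-derived macrophages stimulated with LPS; IL-1β secretion measured over 10 concentrations per compound, N = 2, to compute individual IC50 values; dexamethasone run in parallel as reference. Z-score reported.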

[2] = Tmax in Wistar rat at 65 mg/kg, po administered as single dose; type: ADME, organism-based; settings: in vivo
Summary of the method: (§1)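 Female Wistar rats, 8 weeks old, given a single oral 65 mg/kg dose in PEG400/Kolliphor HS 15 (70/30 v/v); plasma drug levels sampled over time (N = 9). Tmax taken from the curve; two-compartment fit with first-order terminal elimination gave distribution and elimination half-lives.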

[3] = tested on: Macrophage; assay: Inhibition of LPS stimulated IL-6 in human mococyte-derived macrophages cells at 1 uM preincubated for 2 hrs followed by LPS stimulation and measured after 6 hrs by ELISA; type: functional; settings: time 8.0 hrs
[4] = tested on: Mus musculus; assay: Anti-inflammatory activity in po dosed Balb/c mouse assessed as inhibition of stimulated IL-1beta secretion in lung after 4 hrs by ELISA; type: functional, organism-based; settings: dose 10-20 mg/kg
[5] = biological target: T1, Mitogen-activated protein kinase 14 (Homo sapiens, UniProt Q16539); assay: Binding affinity to p38 alpha MAPK (unknown origin) assessed as dissociation rate constant by surface plasmon resonance imaging
T1 sequence (Q16539 whole entry): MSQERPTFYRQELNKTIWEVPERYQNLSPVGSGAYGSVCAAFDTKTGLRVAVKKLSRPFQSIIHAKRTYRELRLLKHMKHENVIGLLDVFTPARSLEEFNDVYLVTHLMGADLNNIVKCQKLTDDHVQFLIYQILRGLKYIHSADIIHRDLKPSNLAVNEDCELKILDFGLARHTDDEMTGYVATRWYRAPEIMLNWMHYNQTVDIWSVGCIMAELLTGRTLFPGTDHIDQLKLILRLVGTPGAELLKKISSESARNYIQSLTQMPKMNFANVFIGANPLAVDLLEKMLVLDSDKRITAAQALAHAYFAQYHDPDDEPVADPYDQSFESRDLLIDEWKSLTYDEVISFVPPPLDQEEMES

[6] = tested on: Mus musculus; assay: Anti-inflammatory activity in po dosed Balb/c mouse assessed as inhibition of stimulated IL-1beta secretion in brain after 4 hrs by ELISA; type: functional, organism-based; settings: dose 10-20 mg/kg
[7] = tested on: Macrophage; assay: Inhibition of LPS stimulated IL-2 in human mococyte-derived macrophages cells at 1 uM preincubated for 2 hrs followed by LPS stimulation and measured after 6 hrs by ELISA; type: functional; settings: time 8.0 hrs
[8] = Elimination half life in Wistar rat 65 mg/kg, po administered as single dose; type: ADME, organism-based; settings: in vivo, read-out: beta t1/2 (converted); summary of the method: as §1
[9] = tested on: Macrophage; assay: Inhibition of LPS stimulated GM-CSF in human mococyte-derived macrophages cells at 1 uM preincubated for 2 hrs followed by LPS stimulation and measured after 6 hrs by ELISA; type: functional; settings: time 8.0 hrs
[10] = tested on: Mus musculus; assay: Anti-inflammatory activity in Balb/c mouse assessed as inhibition of stimulated IL-1beta secretion in plasma at 20 mg/kg, po after 4 hrs by ELISA; type: functional, organism-based
Summary of the method: (§2)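 Male BALB/c mice dosed orally with 10 or 20 mg/kg compound (DMSO stock, then 5% TPGS in PBS), vehicle controls. LPS O111:B4 0.33 mg/kg i.p. in saline given 2 h after treatment. Blood drawn retro-orbitally into heparin tubes 4 h post-LPS; plasma IL-1β by ELISA read at 450 nm.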

[11] = tested on: Mus musculus; assay: Anti-inflammatory activity in po dosed Balb/c mouse assessed as inhibition of stimulated IL-1beta secretion in liver after 4 hrs by ELISA; type: functional, organism-based; settings: dose 10-20 mg/kg
[12] = tested on: Macrophage; assay: Inhibition of LPS stimulated IL-4 in human mococyte-derived macrophages cells at 1 uM preincubated for 2 hrs followed by LPS stimulation and measured after 6 hrs by ELISA; type: functional; settings: time 8.0 hrs
[13] = tested on: Macrophage; assay: Inhibition of LPS stimulated IL-8 in human mococyte-derived macrophages cells at 1 uM preincubated for 2 hrs followed by LPS stimulation and measured after 6 hrs by ELISA; type: functional; settings: time 8.0 hrs
[14] = biological target: T1, Mitogen-activated protein kinase 14; assay: Binding affinity to p38 alpha MAPK (unknown origin) assessed as association constant by surface plasmon resonance imaging
[15] = tested on: Mus musculus; assay: Anti-inflammatory activity in Balb/c mouse assessed as inhibition of stimulated IL-1beta secretion in plasma at 10 mg/kg, po after 4 hrs by ELISA; type: functional, organism-based; summary of the method: as §2
[16] = Half life in Wistar rat 65 mg/kg, po administered as single dose; type: ADME, organism-based; settings: in vivo; summary of the method: as §1

| SMILES | IC50 [1] [nM] | other results |
| --- | --- | --- |
| CCOc1ccc(Nc2cc(S(=O)(=O)N(C)C)cnc2N2CCC(Oc3ccc(Cl)cc3)CC2)cc1 | > 10000 |  |
| CCC(=O)c1ccc(Nc2cc(S(=O)(=O)N(C)C)cnc2N2CCC(Oc3ccc(Cl)cc3)CC2)cc1 | > 10000 |  |
| CCOc1ccc(Oc2cc(S(=O)(=O)N(C)C)cnc2N2CCN(Cc3ccc(Cl)nc3)CC2)cc1 | > 10000 |  |
| CN(C)S(=O)(=O)c1cnc(N2CCC(Oc3ccc(Cl)cc3)CC2)c(Nc2ccc3oc(CO)cc3c2)c1 | 12.8 |  |
| CN(C)S(=O)(=O)c1cnc(N2CCC(Oc3ccc(Cl)cc3)CC2)c(Oc2ccc(OCCO)cc2)c1 | > 10000 |  |
| CCOc1ccc(Oc2cc(S(=O)(=O)N(C)C)cnc2N2CCC(Oc3ccc(C(N)=O)nc3)CC2)cc1 | 337 |  |
| CCOc1ccc(Oc2cc(S(=O)(=O)N(C)C)cnc2N2CCC(Oc3ccc(Cl)nc3)CC2)cc1 | 4000 |  |
| CN(C)S(=O)(=O)c1cnc(N2CCC(Oc3ccc(Cl)cc3)CC2)c(-c2ccc3c(c2)CCO3)c1 | 27 |  |
| CCOc1ccc(Oc2cc(S(=O)(=O)N(C)C)cnc2N2CCC(Oc3ccc(Cl)nn3)CC2)cc1 | 1100 |  |
| CCC(=O)c1ccc(-c2cc(S(=O)(=O)N(C)C)cnc2N2CCC(Oc3ccc(Cl)cc3)CC2)cc1 | > 10000 |  |
| CCOc1ccc(Oc2cc(S(=O)(=O)N(C)C)cnc2N2CCC(Oc3ccc(Cl)cc3)CC2)cc1 | 28 | Tmax [2]: 1 h; inhibition [3]: Active; Activity [4]: Dose-Dependent Effect; koff [5]: 2.48 10^-4/s; Activity [6]: Dose-Dependent Effect; inhibition [7]: Active; half-life [8]: 9 h; inhibition [9]: Active; Activity [10]: Active; Activity [11]: Dose-Dependent Effect; inhibition [12]: Active; inhibition [13]: Active; Ka [14]: 2.08 10^4/M/s; Activity [15]: Active; half-life [16]: 2.1 h |
| CCCOc1ccc(Nc2cc(S(=O)(=O)N(C)C)cnc2N2CCC(Oc3ccc(Cl)cc3)CC2)cc1 | > 10000 |  |
| CN(C)S(=O)(=O)c1cnc(N2CCC(Oc3ccc(Cl)cc3)CC2)c(Nc2ccc3c(c2)OCO3)c1 | 121 |  |
| CCOc1ccc(Oc2cc(S(=O)(=O)N(C)C)cnc2N2CCN(Cc3ccc(Cl)cc3)CC2)cc1 | > 10000 |  |
| CN(C)S(=O)(=O)c1cnc(N2CCC(Oc3ccc(Cl)cc3)CC2)c(Nc2ccc3c(c2)CCO3)c1 | 29 |  |
| CN(C)S(=O)(=O)c1cnc(N2CCC(Oc3ccc(Cl)cc3)CC2)c(Oc2ccc3c(c2)CCO3)c1 | 28 |  |
